MrgX1 antagonist: antagonists of human MrgX1 receptor, primary screen, HEK293 cells, Fluo-4 calcium flux; Mas-related G-protein coupled receptor member X1 (Homo sapiens), Q96LB2; BAM8-22 antagonism; stronger effect = lower value; B-score at 10 µM; hit rate 1.3% among 310,000; AID 588676, 2011;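 active means calcium-response B-score plate-corrected more than 3 library SD below zero, starting fluorescence within 5 deviations, no agonist response on first addition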;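 further: peak minus trough fluorescence over baseline after final BAM8-22 challenge near maximal dose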
Target sequence (Q96LB2 whole entry, looked up): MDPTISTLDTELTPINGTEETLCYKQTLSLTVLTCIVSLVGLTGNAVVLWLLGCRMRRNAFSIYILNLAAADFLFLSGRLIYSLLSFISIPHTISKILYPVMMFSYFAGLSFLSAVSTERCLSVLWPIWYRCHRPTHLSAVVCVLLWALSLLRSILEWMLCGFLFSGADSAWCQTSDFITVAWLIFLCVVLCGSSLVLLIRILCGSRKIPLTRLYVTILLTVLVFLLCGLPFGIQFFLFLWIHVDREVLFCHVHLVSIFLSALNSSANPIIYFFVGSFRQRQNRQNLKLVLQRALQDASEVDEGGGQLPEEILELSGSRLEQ
RGS4 pot: RGS4 potentiators or activators, primary screen, cell-based, HEK293 M3R inducible RGS4, calcium flux | B-score at 10 µM | carbachol calcium flux Fluo4; stronger effect = lower value | AID 463111, 2010 | hit rate 0.92% among 310,000;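 active means B-score of the integrated calcium signal more than 4 SD below the library mean, with starting fluorescence not abnormally high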;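 further: negative B-score means reduced calcium response which marks RGS4 activation or potentiation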
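test system = HEK293 cells with stable M3R and inducible RGS4 | schedule = recording 10 s baseline at 1 Hz, 100 s post-agonist | technique = Fluo4-AM (2 µM) calcium-flux fluorescence, kinetic read | measure = Agonist-evoked peak-minus-minimum fluorescence over baseline, integrated ratio, B score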
MrgX1 agonist: agonists of human MrgX1 receptor, primary screen, HEK293 cells, Fluo-4 calcium flux; Mas-related G-protein coupled receptor member X1 (Homo sapiens), Q96LB2; Fluo-4 calcium fluorescence, agonist mode; stronger effect = higher value; B-score at 10 µM; hit rate 0.44% among 310,000; AID 588627, 2011;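 active means calcium response B-score plate-corrected fluorescence ratio at least 3 library SD, with starting fluorescence B-score inside 5 SD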
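Material: MrgX1-expressing HEK293 cells; input: 15,000 cells per well; doses: test compound given as first of three sequential additions; schedule: overnight plating before 1 h dye loading; technique: Fluo-4 NW calcium-flux fluorescence, kinetic read; evaluation: baseline-normalised fluorescence change ratio, B-scored; control set: plate-wise positive and negative controls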
MrgX1 PAM: positive allosteric modulators of MrgX1, primary screen, HEK293 cells, Fluo-4 calcium flux; Mas-related G-protein coupled receptor member X1 (Homo sapiens), Q96LB2; FDSS; stronger effect = higher value; hit rate 0.63% among 310,000; B-score at 10 µM;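 active means plate-corrected calcium response at least 3 library SD above typical, normal starting fluorescence, not activating the receptor alone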;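 further: compound read alongside a low EC10 to EC30 dose of BAM8-22 agonist; peak minus trough fluorescence over baseline measured at the second addition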
RGS4 block: RGS4 inhibitors, primary screen, cell-based, HEK293 M3R inducible RGS4, calcium flux. AID 463165, 2010. Fluo-4 calcium flux; stronger effect = higher value; triggered by carbachol at its EC20. B-score at 10 µM. hit rate 0.45% among 310,000. Regulator of G-protein signaling 4 (Homo sapiens), P49798;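 active means B-score, a plate-corrected calcium signal, over three deviations above library mean, with baseline fluorescence within five deviations of library mean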;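 further: RGS4 expression induced by doxycycline in cells with stable M3 receptor; B-score is computed from the integrated fluorescence ratio over baseline after carbachol; higher B-score means a larger calcium signal and so more RGS4 inhibition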
Target sequence (P49798 whole entry, looked up): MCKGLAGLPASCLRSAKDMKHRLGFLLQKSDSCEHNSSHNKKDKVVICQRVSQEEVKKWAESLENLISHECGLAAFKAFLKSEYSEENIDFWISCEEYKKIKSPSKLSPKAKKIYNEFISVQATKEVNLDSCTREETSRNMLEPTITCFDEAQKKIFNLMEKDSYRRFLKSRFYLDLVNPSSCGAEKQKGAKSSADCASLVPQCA
RGS4 inh valid: enhanced carbachol calcium response, M3R/RGS4 cells, RGS4 inhibitor project, cell-based, validation screen, HEK293 M3R/RGS4, calcium flux; shares compounds with RGS4 block; carbachol calcium Fluo-4 fluorescence; carbachol added at its EC20; 0 = buffer wells, 100 = carbachol control; calcium response, % at 10 µM; hit rate 65% among 1,700; AID 492999, 2010;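 active means duplicate-averaged calcium response above the buffer-only control mean plus 5 SD of those controls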;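 further: integrated fluorescence ratio F max minus min over baseline F0; higher response in RGS4-induced cells means RGS4 inhibition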
RGS4 uninduced: carbachol calcium response in non-induced M3R cells, confirmation, counter-screen for RGS4 inhibitor project, cell-based, HEK293 M3R | shares compounds with RGS4 block | carbachol calcium Fluo-4; submaximal (EC20) carbachol stimulus; buffer wells 0%, carbachol control wells 100% | activity (percent), % at 10 µM | hit rate 20% among 1,900; call rule not given here;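 further: RGS4 induction absent so cells express M3R without RGS4; higher means more calcium signal and flags a non-specific hit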
RGS4 inh ctr2: second counter-screen for RGS4 inhibitors: non-induced cells without carbachol | shares compounds with RGS4 block | HEK293 M3R/RGS4 non-induced, Fluo-4 calcium, no carbachol; normalised: buffer wells 0%, carbachol wells 100% | calcium response (agonist-mode artifact), % at 10 µM | hit rate 22% among 1,900 | AID 493001;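 active means duplicate-averaged calcium rise in uninduced cells above buffer wells' mean plus 5 SD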
Hits are given with their value; – = inactive; · = no result given. An excerpt weighted towards active compounds, which were near 3.5% of everything screened.

SMILES | MrgX1 antagonist | RGS4 pot | MrgX1 agonist | MrgX1 PAM | RGS4 block | RGS4 inh valid | RGS4 uninduced | RGS4 inh ctr2
Cc1ccc(-c2cc(-c3ccc4c(c3)OCO4)c(C#N)c(N)n2)o1 | – | – | – | – | 8.82 | – | – | –
Cc1ccc(-c2ccc(C(=O)NCc3ccccc3)o2)c2ccccc12 | – | – | – | – | 7 | – | – | –
CC(C)NC(=O)c1cnc(N2CCN(c3ccccn3)CC2)c2ccccc12 | – | – | – | – | – | · | · | ·
CCN(c1cccc2ccccc12)S(=O)(=O)c1ccc(Cl)nc1 | – | – | – | – | – | · | · | ·
O=C(Nc1ccccc1)N(Cc1ccccc1)Cc1ccccc1 | – | – | – | – | – | · | · | ·
COc1cc(/C=N/NC(=S)Nc2cccc(Cl)c2C)ccc1OCC(=O)N1CC(C)OC(C)C1 (configuration not stated) | – | – | – | – | 12.9 | – | – | –
CC1(C)Cc2nc(N3CCCC3)c(C#N)cc2CO1 | – | – | – | – | – | · | · | ·
CCCCC1=CC2=C(c3ccco3)C(=O)C(C)(OC(=O)c3ccc(OC)cc3)C(=O)C2=CN1CCOC (configuration not stated) | – | – | – | – | 4.9 | 22% | 34% | –
CC(=O)Nc1sc(N/N=C/c2ccccc2)nc1-c1ccc(C)cc1 | – | – | – | – | – | · | · | ·
O=C(CSCC(=O)N1CCN(c2ccccc2)CC1)Nc1nc(-c2ccc(Cl)s2)cs1 | – | – | – | – | – | – | – | –
N=C1/C(=C/c2cccn2Cc2ccc(F)cc2)C(=O)N=C2SC=CN12 | – | – | – | – | – | · | – | 21%
CC(=N\Nc1ccc(Cl)cc1)/C(=N/O)C(=O)Nc1ccccc1 | – | – | – | – | 5.7 | 14% | – | –
Cc1ccc(-c2cc(-c3ccc(Cl)cc3)c(C#N)c(N)n2)o1 | – | – | – | – | 6.29 | 5.0% | – | 12.5%
COc1ccc(N2C(=O)/C(=C/c3ccc([N+](=O)[O-])cc3)C=C2c2ccccc2)cc1 | – | – | – | – | – | · | · | ·
O=C(CN1CCN(S(=O)(=O)N2CCOCC2)CC1)Nc1cc(Cl)ccc1Cl | – | – | – | – | – | · | · | ·
O=C(NC12CC3CC(CC(C3)C1)C2)c1ccccc1 | – | – | – | – | – | · | · | ·
CCCCNC(=O)N1CCCN(c2ccc(C#N)cn2)CC1 | – | – | – | – | – | · | · | ·
Cc1cccc(NC(=O)CCNC(=O)c2ccc(Br)cc2)c1 | – | – | – | – | – | · | · | ·
O=C1/C(=C/c2cccs2)SC(=S)N1NS(=O)(=O)c1ccccc1 | – | – | – | – | – | · | · | ·
Cc1ccc(-c2ccnc3c(Br)c(C)nn23)cc1 | – | – | – | – | – | – | – | –
O=C(CCCN1CCOCC1)c1ccc2c(c1)OCCO2 | – | – | – | – | – | – | – | –
Cc1oc(-c2ccc(-c3ccccc3)cc2)nc1CN(CCO)C(C)C | – | – | – | – | – | · | · | ·
COc1ccc(/C=C(\C#N)C(=O)NCC(c2ccc(F)cc2)N2CCOCC2)cc1 (configuration not stated) | – | – | – | – | – | · | · | ·
COc1cc(/C=C2\C(=O)N(c3ccc(NC(C)=O)cc3)N=C2c2ccccc2)ccc1O | – | – | – | – | 6.15 | – | – | 15.5%
